Measurements as given in ChEMBL document CHEMBL1122958, “Angiotensin converting enzyme inhibitors. (Mercaptoaroyl)amino acids” (J Med Chem, 1985).

How the values were obtained:
[1] = molecular target: T1, Angiotensin-converting enzyme (Rattus norvegicus) (UniProt P47820); experiment: In vivo percent mean decrease in Angiotensin I converting enzyme inhibitory activity in 2 rats administered perorally at a dose of 10 mg/kg; assay type: functional, organism-based; parameters: dose 10 mg/kg
T1 sequence (whole entry): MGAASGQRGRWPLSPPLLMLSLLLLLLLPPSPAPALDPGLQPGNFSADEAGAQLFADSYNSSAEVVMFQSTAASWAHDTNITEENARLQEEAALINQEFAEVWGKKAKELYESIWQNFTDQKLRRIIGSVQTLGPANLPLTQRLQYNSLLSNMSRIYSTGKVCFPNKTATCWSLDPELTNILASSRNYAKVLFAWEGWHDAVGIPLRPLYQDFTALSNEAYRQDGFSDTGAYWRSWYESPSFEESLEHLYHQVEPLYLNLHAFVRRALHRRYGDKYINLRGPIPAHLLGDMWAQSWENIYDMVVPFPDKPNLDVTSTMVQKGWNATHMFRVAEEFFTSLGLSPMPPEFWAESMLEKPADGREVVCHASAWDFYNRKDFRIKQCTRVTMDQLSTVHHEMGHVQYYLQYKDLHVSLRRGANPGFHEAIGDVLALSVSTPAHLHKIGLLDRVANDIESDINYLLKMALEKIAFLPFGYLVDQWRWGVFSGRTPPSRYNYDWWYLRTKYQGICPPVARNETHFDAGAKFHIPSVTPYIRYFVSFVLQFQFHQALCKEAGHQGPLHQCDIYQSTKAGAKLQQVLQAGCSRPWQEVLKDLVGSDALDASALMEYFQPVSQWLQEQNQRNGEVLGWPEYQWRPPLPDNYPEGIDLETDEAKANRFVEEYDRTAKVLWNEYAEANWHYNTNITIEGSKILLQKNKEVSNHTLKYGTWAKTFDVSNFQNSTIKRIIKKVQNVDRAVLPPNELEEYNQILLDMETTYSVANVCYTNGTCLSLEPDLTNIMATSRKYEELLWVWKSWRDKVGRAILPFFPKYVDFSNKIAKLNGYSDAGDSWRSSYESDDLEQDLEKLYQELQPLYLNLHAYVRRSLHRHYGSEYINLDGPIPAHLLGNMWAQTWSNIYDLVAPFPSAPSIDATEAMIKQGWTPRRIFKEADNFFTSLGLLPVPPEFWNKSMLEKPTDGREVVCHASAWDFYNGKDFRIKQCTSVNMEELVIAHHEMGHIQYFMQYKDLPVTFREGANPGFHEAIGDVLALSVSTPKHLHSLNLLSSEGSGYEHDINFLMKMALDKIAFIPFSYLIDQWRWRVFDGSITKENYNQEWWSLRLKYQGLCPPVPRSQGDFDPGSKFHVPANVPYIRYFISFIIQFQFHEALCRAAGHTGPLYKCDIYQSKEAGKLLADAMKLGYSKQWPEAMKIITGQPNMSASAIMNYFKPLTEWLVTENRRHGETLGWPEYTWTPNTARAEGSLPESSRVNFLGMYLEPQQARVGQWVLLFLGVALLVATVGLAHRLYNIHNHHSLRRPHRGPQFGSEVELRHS
Outline: (§1)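 Conscious normotensive male rats with aortic and vena caval catheters (implanted ≥6 days before), restrained. Angiotensin I and II, 0.25 μg/kg iv, given at 10-min intervals as pressor challenges. Compound given once, generally orally, suspended in 0.5% gum tragacanth. AI repeated every 10 min for ≥2 h. Max inhibition is % of mean of two predose AI responses. Duration runs from dosing until inhibition falls below 30%. ED50 taken from dose–response plot as dose giving 50% inhibition.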

[2] = molecular target: T1, Angiotensin-converting enzyme (Rattus norvegicus); experiment: In vivo mean duration for Angiotensin I converting enzyme inhibitory activity in 2 rats administered perorally at a dose of 10 mg/kg; assay type: functional, organism-based; parameters: dose 10 mg/kg; outline: as §1
[3] = molecular target: T2, Angiotensin-converting enzyme (Oryctolagus cuniculus, UniProt P12822); experiment: In vitro inhibitory activity against Angiotensin I converting enzyme
T2 sequence (P12822 whole entry): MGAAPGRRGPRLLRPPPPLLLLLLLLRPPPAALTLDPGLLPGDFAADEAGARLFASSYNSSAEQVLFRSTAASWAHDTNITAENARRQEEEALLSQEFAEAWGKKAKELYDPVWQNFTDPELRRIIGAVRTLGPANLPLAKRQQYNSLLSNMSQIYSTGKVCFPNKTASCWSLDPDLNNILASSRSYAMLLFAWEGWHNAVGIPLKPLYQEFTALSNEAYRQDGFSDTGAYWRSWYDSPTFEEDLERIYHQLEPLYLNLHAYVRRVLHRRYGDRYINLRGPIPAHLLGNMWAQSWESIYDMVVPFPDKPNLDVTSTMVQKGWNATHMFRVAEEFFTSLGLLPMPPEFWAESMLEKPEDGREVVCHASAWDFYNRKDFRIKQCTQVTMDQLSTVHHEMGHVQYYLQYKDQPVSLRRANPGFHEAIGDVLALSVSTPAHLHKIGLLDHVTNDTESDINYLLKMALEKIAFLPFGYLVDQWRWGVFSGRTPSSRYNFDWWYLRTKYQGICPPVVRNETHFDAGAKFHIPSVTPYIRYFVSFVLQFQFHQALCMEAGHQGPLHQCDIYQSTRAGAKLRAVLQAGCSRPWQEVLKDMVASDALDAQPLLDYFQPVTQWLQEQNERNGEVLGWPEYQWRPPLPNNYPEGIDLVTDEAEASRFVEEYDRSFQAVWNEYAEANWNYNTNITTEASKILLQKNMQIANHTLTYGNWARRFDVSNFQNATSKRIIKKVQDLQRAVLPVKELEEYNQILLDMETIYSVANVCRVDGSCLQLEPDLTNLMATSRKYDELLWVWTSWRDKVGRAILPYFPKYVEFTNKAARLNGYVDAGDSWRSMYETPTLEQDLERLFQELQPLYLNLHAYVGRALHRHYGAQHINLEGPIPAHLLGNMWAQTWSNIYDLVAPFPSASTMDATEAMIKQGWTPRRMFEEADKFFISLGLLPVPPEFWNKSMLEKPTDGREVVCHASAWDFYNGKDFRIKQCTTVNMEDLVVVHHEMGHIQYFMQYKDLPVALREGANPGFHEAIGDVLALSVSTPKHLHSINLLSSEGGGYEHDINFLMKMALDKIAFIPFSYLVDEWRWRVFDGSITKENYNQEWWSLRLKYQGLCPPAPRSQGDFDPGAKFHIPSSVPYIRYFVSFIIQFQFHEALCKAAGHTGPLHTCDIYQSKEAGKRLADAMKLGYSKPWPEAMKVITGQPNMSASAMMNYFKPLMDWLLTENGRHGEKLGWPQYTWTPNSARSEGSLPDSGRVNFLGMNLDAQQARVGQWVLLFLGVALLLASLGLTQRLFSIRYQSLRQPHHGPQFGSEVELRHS
Outline: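 Crude ACE from rabbit lung acetone powder, extracted in cold 0.05 M KH2PO4–0.03 M n-octyl-β-D-glucopyranoside pH 8.3, centrifuged 30000g, supernatant dialysed. Assay in 0.1 M KH2PO4–0.3 M NaCl–2% Me2SO, pH 8.3, 37 °C, substrate hippuryl-L-histidyl-L-leucine 2 mM; started by enzyme addition. Activity compared with and without inhibitor (in Me2SO). IC50 from one concentration–response curve per compound.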

[4] = molecular target: T1, Angiotensin-converting enzyme (Rattus norvegicus); experiment: In vivo mean duration for Angiotensin I converting enzyme inhibitory activity in 5 rats administered perorally at a dose of 10 mg/kg; assay type: functional, organism-based; parameters: dose 10 mg/kg; outline: as §1
[5] = molecular target: T1, Angiotensin-converting enzyme (Rattus norvegicus); experiment: In vivo percent mean decrease in Angiotensin I converting enzyme inhibitory activity in 5 rats administered perorally at a dose of 10 mg/kg; assay type: functional, organism-based; parameters: dose 10 mg/kg; outline: as §1
[6] = system: Rattus norvegicus; experiment: Effective dose against ACE inhibitory activity in rat in vivo; assay type: functional; outline: as §1
[7] = molecular target: T1, Angiotensin-converting enzyme (Rattus norvegicus); experiment: In vivo percent mean decrease in Angiotensin I converting enzyme activity in 2 rats administered perorally at a dose of 10 mg/kg; assay type: functional, organism-based; parameters: dose 10 mg/kg; outline: as §1
[8] = molecular target: T1, Angiotensin-converting enzyme (Rattus norvegicus); experiment: In vivo percent mean decrease in Angiotensin I converting enzyme inhibitory activity in 2 rats administered perorally at a dose of 1.5 mg/kg; assay type: functional, organism-based; parameters: dose 1.5 mg/kg; outline: as §1
[9] = molecular target: T1, Angiotensin-converting enzyme (Rattus norvegicus); experiment: In vivo mean duration for Angiotensin I converting enzyme inhibitory activity in 2 rats administered perorally at a dose of 1.5 mg/kg; assay type: functional, organism-based; parameters: dose 1.5 mg/kg; outline: as §1
[10] = molecular target: T1, Angiotensin-converting enzyme (Rattus norvegicus); experiment: In vivo mean duration for Angiotensin I converting enzyme inhibitory activity in rat administered perorally at a dose of 10 mg/kg; assay type: functional, organism-based; parameters: dose 10 mg/kg; outline: as §1
[11] = molecular target: T1, Angiotensin-converting enzyme (Rattus norvegicus); experiment: In vivo percent mean decrease in Angiotensin I converting enzyme inhibitory activity in a rat administered perorally at a dose of 10 mg/kg; assay type: functional, organism-based; parameters: dose 10 mg/kg; outline: as §1
[12] = molecular target: T1, Angiotensin-converting enzyme (Rattus norvegicus); experiment: In vivo for percent mean decrease in Angiotensin I converting enzyme inhibitory activity in 4 rats administered perorally at a dose of 1.5 mg/kg; assay type: functional, organism-based; parameters: dose 1.5 mg/kg; outline: as §1

| SMILES | Mean duration [2] | IC50 [3] | also measured |
| --- | --- | --- | --- |
| CC(=O)Sc1c(F)cccc1C(=O)N(CC(=O)O)C1CCCC1 | 90 min | 0.6 µM | Mean decrease [1]: 82% |
| COc1cccc(C(=O)N(CC(=O)O)C2CCCC2)c1S |  | 0.38 µM | Mean duration [4]: 4 h; Mean decrease [5]: 92%; ED50 [6]: 0.8 mg/kg |
| O=C(O)CN(C(=O)c1ccccc1C(=O)O)C1CCCC1 |  | 100 µM |  |
| O=C(O)CN(C(=O)c1cc(Cl)ccc1S)C1CCCC1 | 0 min | 80 µM | Mean decrease [7]: 22% |
| O=C(O)CN(C(=O)c1cc(Cl)cc(Cl)c1S)C1CCCC1 |  | 4.1 µM |  |
| CC(=O)Sc1ccccc1C(=O)N(CC(=O)O)C1CCCC1 |  | 9.1 µM | Mean decrease [8]: 25%; Mean duration [9]: 0 min |
| CC(=O)Sc1c(C)cccc1C(=O)N(CC(=O)O)C1CCCC1 |  | 2.2 µM | Mean decrease [8]: 35%; Mean duration [9]: 20 min |
| CC(=O)Sc1cccc(C(=O)N(CC(=O)O)C2CCCC2)c1 |  | 28 µM |  |
| CC(=O)Sc1ccc(C(=O)N(CC(=O)O)C2CCCC2)cc1 |  | 21 µM |  |
| O=C(O)CN(C(=O)c1ccc(S)cc1)C1CCCC1 |  | 21 µM |  |
| CC(C)c1cccc(C(=O)N(CC(=O)O)C2CCCC2)c1S | 0 min | 120 µM | Mean decrease [1]: 23% |
| O=C(O)CN(C(=O)c1cccc(C(F)(F)F)c1S)C1CCCC1 | 20 min | 0.68 µM | Mean decrease [1]: 31% |
| O=C(O)CN(C(=O)c1ccccc1[N+](=O)[O-])C1CCCC1 |  | 100 µM | Mean duration [10]: 0 min; Mean decrease [11]: 25% |
| CC(C)(C)C(=O)Sc1ccccc1C(=O)N(CC(=O)O)C1CCCC1 |  |  | Mean decrease [8]: 19%; Mean duration [9]: 0 min |
| O=C(O)CN(C(=O)c1cccc(S)c1)C1CCCC1 | 0 min | 25 µM | Mean decrease [1]: 13% |
| Cc1cccc(C(=O)N(CC(=O)O)C2CCCC2)c1S | 50 min | 4.6 µM | Mean decrease [1]: 77% |
| O=C(O)CN(C(=O)c1ccccc1S)C1CCCC1 |  | 4.8 µM | Mean decrease [12]: 34%; Mean duration [9]: 35 min |
| O=C(O)CN(C(=O)c1cccc(Cl)c1S)C1CCCC1 |  | 0.28 µM | Mean duration [4]: > 4 h; Mean decrease [5]: 85%; ED50 [6]: 0.3 mg/kg |
| O=C(O)CN(C(=O)c1cccc(F)c1S)C1CCCC1 | 105 min | 0.55 µM | Mean decrease [1]: 84% |
| O=C(O)CN(C(=O)c1cc(Cl)cc(Cl)c1O)C1CCCC1 |  | 100 µM |  |
| CCOC(=O)CN(C(=O)c1cc(Cl)cc(Cl)c1OC(C)=O)C1CCCC1 |  | 100 µM |  |
